Results from ChEMBL document CHEMBL1128344 (J Med Chem, 1995).

System: not listed separately
Test: Inhibition of v-src from baculovirus culture
Details: not given
In short: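 pp60v-src from v-src baculovirus-infected insect cells, bound via monoclonal antibody to 0.65 μm latex beads. Activity was measured as ³²P incorporation from [γ-³²P]ATP into poly[(glu)4(tyr)1] substrate.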

Compared with `CN1C(=S)C(C(=O)c2ccco2)c2ccccc21` (configuration not stated), `CC(=O)C1C(=S)N(C)c2ccccc21` (configuration not stated) is higher in IC50: 10.8 µM for the first, greater than 50 µM for the second.

Going from `CC1C(=S)N(C)c2ccccc21` (configuration not stated) to `CN1C(=S)C(C(=O)Nc2ccccc2)c2ccccc21` (configuration not stated), the IC50 falls from greater than 100 µM to 10 µM.

For `CN(C)CCCn1c(SSc2c(C(=O)Nc3ccccc3)c3ccccc3n2CCCN(C)C)c(C(=O)Nc2ccccc2)c2ccccc21`, the IC50 was 5.6 µM.

Molecular target: T1, Epidermal growth factor receptor (Homo sapiens, UniProt P00533)
Test: Inhibitory concentration compound against EFGR tyrosine kinase obtained from plasma membrane vesicles from cultured A431 cells
Format: cell-free, A-431
Details: not given

T1 sequence (P00533 whole entry): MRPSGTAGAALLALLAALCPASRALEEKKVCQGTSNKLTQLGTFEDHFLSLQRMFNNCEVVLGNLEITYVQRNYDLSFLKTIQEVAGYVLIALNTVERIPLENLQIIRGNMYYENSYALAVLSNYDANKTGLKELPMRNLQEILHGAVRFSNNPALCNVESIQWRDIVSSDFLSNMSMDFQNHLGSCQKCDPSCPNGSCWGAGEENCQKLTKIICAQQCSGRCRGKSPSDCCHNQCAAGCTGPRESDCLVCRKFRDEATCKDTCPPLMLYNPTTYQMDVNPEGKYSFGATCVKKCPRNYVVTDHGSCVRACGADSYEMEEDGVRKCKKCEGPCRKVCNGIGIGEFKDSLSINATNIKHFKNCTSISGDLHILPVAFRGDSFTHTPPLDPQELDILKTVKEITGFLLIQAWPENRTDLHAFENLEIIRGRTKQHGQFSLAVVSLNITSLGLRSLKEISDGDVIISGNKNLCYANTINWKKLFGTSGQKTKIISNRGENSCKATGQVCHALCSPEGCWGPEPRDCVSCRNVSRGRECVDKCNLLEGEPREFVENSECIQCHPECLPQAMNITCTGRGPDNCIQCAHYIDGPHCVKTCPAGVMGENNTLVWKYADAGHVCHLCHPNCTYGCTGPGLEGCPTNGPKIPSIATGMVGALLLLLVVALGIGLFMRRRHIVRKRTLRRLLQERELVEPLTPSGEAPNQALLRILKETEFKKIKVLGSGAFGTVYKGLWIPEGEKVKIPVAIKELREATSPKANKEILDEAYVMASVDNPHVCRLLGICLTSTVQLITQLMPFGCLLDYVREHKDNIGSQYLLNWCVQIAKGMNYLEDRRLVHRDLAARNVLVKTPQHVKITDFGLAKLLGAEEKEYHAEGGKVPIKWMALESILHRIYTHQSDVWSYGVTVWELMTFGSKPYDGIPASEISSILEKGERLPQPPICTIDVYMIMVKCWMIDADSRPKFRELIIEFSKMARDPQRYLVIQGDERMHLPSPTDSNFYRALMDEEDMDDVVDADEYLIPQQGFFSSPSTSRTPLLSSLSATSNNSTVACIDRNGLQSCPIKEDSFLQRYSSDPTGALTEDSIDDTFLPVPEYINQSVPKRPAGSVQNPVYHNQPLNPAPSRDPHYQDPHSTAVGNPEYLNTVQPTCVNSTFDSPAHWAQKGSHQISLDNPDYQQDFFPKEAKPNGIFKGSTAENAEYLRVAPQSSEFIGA

First: CNC(=O)c1c(SSc2[nH]c3ccccc3c2C(=O)NC)[nH]c2ccccc12
Second: O=C(Nc1ccccc1)c1c(SSc2[nH]c3ccccc3c2C(=O)Nc2ccccc2)[nH]c2ccccc12
The IC50 of the first is 16-fold lower: 6.1 µM for the first, 100 µM for the second. The first is the more potent here.

`Cn1c(SSc2c(C(=O)Nc3cccnc3)c3ccccc3n2C)c(C(=O)Nc2cccnc2)c2ccccc21` and `Cn1c(SSc2c(C(=O)Nc3ccncc3)c3ccccc3n2C)c(C(=O)Nc2ccncc2)c2ccccc21` cannot be ordered by IC50: greater than 100 µM for the first, greater than 100 µM for the second.

Going from `Cn1c(SSc2c(C(=O)c3ccco3)c3ccccc3n2C)c(C(=O)c2ccco2)c2ccccc21` to `Cn1c(SSc2c(C(=O)c3ccccc3)c3ccccc3n2C)c(C(=O)c2ccccc2)c2ccccc21`, the IC50 rises from 7.7 µM to greater than 100 µM. The first is the more potent here.

Going from `Cc1ccc(S(=O)(=O)c2c(SSc3[nH]c4ccccc4c3S(=O)(=O)c3ccc(C)cc3)[nH]c3ccccc23)cc1` to `c1ccc(-c2c(SSc3[nH]c4ccccc4c3-c3ccccc3)[nH]c3ccccc23)cc1`, the IC50 rises from 28.7 µM to 100 µM (3.5-fold).

`COC(=O)c1cccc(NC(=O)c2c(SSc3c(C(=O)Nc4cccc(C(=O)OC)c4)c4ccccc4n3C)n(C)c3ccccc23)c1` and `COC(=O)c1ccc(NC(=O)c2c(SSc3c(C(=O)Nc4ccc(C(=O)OC)cc4)c4ccccc4n3C)n(C)c3ccccc23)cc1` cannot be ordered by IC50: greater than 100 µM for the first, greater than 100 µM for the second.

Compared with `O=C(NCc1ccccc1)c1c(SSc2[nH]c3ccccc3c2C(=O)NCc2ccccc2)[nH]c2ccccc12`, `NC(Cc1c(SSc2[nH]c3ccccc3c2CC(N)C(=O)NCc2ccccc2)[nH]c2ccccc12)C(=O)NCc1ccccc1` (configuration not stated) is 4.5-fold lower in IC50: 15 µM for the first, 3.3 µM for the second.

Going from `Cn1c(SSc2c(C(=O)NCc3ccccc3)c3ccccc3n2C)c(C(=O)NCc2ccccc2)c2ccccc21` to `Cn1c(SSc2c(C(=O)Nc3ccccc3)c3ccccc3n2C)c(C(=O)Nc2ccccc2)c2ccccc21`, the IC50 rises from 1.7 µM to 10.9 µM (6.4-fold).

Going from `Cn1c(SSc2c(C(=O)Nc3ccccn3)c3ccccc3n2C)c(C(=O)Nc2ccccn2)c2ccccc21` to `Cn1c(SSc2c(C(=O)Nc3cccs3)c3ccccc3n2C)c(C(=O)Nc2cccs2)c2ccccc21`, the IC50 rises from 47 µM to greater than 100 µM.

`CCn1c(SSc2c(C(=O)Nc3ccccc3)c3ccccc3n2CC)c(C(=O)Nc2ccccc2)c2ccccc21` and `CN(C(=O)c1c(SSc2c(C(=O)N(C)c3ccccc3)c3ccccc3n2C)n(C)c2ccccc12)c1ccccc1` cannot be ordered by IC50: greater than 100 µM for the first, greater than 100 µM for the second.

Compared with `COC(=O)c1ccccc1NC(=O)c1c(SSc2c(C(=O)Nc3ccccc3C(=O)OC)c3ccccc3n2C)n(C)c2ccccc12`, `CNC(=O)c1c(SSc2c(C(=O)NC)c3ccccc3n2C)n(C)c2ccccc12` is lower in IC50: greater than 100 µM for the first, 1.8 µM for the second. The second is the more potent here.

First: CN(C)CCNC(=O)c1c(SSc2c(C(=O)NCCN(C)C)c3ccccc3n2C)n(C)c2ccccc12
Second: Cc1c(SSc2c(C)c3ccccc3n2C)n(C)c2ccccc12
The IC50 of the first is lower: 17.5 µM for the first, greater than 100 µM for the second.

Molecular target: T1, Epidermal growth factor receptor
Test: Inhibition of EFGR tyrosine kinase from A431 cells
Format: cell-based
Details: A-431
In short: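 Enzyme source was the native EGFR complex in plasma membrane vesicles shed from cultured A431 epidermoid carcinoma cells. Kinase activity was measured as ³²P incorporation from added [γ-³²P]ATP into a 6:3:1 random copolymer of glutamate, alanine and tyrosine.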

`CN1C(=S)C(C(=O)c2ccco2)c2ccccc21` (configuration not stated) and `CN1C(=S)C(C(=O)c2ccccc2)c2ccccc21` (configuration not stated) cannot be ordered by FC50: greater than 100 µM for the first, greater than 100 µM for the second.

`CC1C(=S)N(C)c2ccccc21` (configuration not stated) and `CC(=O)C1C(=S)N(C)c2ccccc21` (configuration not stated) cannot be ordered by FC50: greater than 100 µM for the first, greater than 100 µM for the second.

First: CN(C)CCCn1c(SSc2c(C(=O)Nc3ccccc3)c3ccccc3n2CCCN(C)C)c(C(=O)Nc2ccccc2)c2ccccc21
Second: CN1C(=S)C(C(=O)Nc2ccccc2)c2ccccc21 (configuration not stated)
The FC50 of the first is 26-fold higher: 26 µM for the first, 1 µM for the second.

Compared with `COC(=O)c1ccc(C(=O)C2C(=S)N(C)c3ccccc32)cc1` (configuration not stated), `CN1C(=S)C(C(=O)c2ccc(C(=O)O)cc2)c2ccccc21` (configuration not stated) is lower in FC50: greater than 100 µM for the first, 8.7 µM for the second.

Molecular target: not listed separately
Test: Inhibitory concentration of the against pp60v-src tyrosine kinase obtained from v-src baculovirus-infected insect cells
Details: not given

Going from `Cn1c(SSc2c(C(=O)Nc3ccccc3)c3cc(C(F)(F)F)ccc3n2C)c(C(=O)Nc2ccccc2)c2cc(C(F)(F)F)ccc21` to `Cn1c(SSc2c(C(=O)Nc3ccccc3)c3ccccc3n2C)c(C(=O)Nc2ccccc2)c2ccccc21`, the IC50 falls from 5.8 µM to 3.2 µM (1.8-fold).
